From PubChem BioAssay
ZTA DNA inh – counter-screen for EBNA-1 inhibitors: inhibitors of Epstein-Barr virus ZTA. P03206. ZTA-DNA binding, fluorescence polarization. inhibition, % at 11 µM. 320,000 compounds, 0.15% hits. AID 2234; in the data active = inhibition above about 33%
Target sequence (P03206 whole entry, looked up): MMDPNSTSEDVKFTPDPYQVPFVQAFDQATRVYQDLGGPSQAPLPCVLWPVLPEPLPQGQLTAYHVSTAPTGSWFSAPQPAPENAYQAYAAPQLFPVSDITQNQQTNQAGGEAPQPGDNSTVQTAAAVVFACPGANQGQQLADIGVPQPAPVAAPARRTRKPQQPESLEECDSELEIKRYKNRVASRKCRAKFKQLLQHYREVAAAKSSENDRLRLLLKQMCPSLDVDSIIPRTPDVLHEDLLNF
Apaf1 inhib – inhibitors of human Apaf-1 apoptosome; reconstituted apoptosome caspase-3 activity, DEVD-Rh110 fluorescence; 330,000 compounds, 0.71% hits; inhibition, % at 20 µM; active = inhibition of at least 40% at 20 µM
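Medium: Hepes buffer, pH 7.5 / System: biochemical Apaf-1 apoptosome reconstitution / Measured by: Rh110 fluorescence, excitation 480 nm, emission 540 nm / Times: compound with Apaf-1, dATP, procaspase-3 30 min, then 50 min reaction, room temperature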
UBC13 inh – blocks human UBC13 polyubiquitin chain formation; P61088; TR-FRET; inhibition, % at 20 µM; 330,000 compounds, 0.47% hits; AID 485273; in the data active = inhibition above about 45%, passing the limit was not always enough
PREPL inh – human PREPL enzyme inhibition | Q4J6C6 | recombinant PREPL, fluorescence polarization activity-based probe | inhibition, % at 5.96 µM | 320,000 compounds, 0.68% hits | AID 2751; in the data active = inhibition above about 43%
EBNA-1 inh – blocks EBNA-1 binding to DNA | 300,000 compounds, 0.34% hits | EBNA-1 DNA binding, fluorescence polarization | inhibition, % at 14.8 µM | AID 1950; in the data active = inhibition above about 28%
Casp3 UBC13 ctr – counter-screen for UBC13 inhibitors: human caspase-3 inhibition; 1,400 compounds, 4% hits; AID 488856; shares compounds with UBC13 inh; Recombinant caspase-3, Caspase-Glo 3/7 luminescence, 60 min; inhibition, % at 20 µM;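 active = mean inhibition across replicates above about 26%, limit read from the data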
Target sequence (P42574 whole entry, looked up): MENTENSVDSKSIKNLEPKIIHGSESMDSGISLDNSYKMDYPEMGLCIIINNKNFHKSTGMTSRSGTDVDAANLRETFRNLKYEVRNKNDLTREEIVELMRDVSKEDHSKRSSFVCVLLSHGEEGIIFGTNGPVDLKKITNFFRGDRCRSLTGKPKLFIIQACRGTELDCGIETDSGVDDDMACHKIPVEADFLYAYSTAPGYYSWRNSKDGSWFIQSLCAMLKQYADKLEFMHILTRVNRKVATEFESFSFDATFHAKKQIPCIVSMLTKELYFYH
UBC13 conf – human UBC13 polyubiquitin inhibition, confirmed; 1,400 compounds, 68% hits; AID 488859; shares compounds with UBC13 inh; inhibition, % at 10 µM; UBC13 polyubiquitination, TR-FRET, biochemical; in the data active = inhibition above about 45%
Hits are given with their value. Rows were chosen to be rich in hits. Some 1.7% of all compounds tested hit in one or more screens of this group.

Screening COc1cc(C(CCN2CCCC2)c2c(OC)cc(OC)c3c(-c4ccccc4)cc(=O)oc23)cc(OC)c1OC (stereo not given) returned ZTA DNA inh inactive, Apaf1 inhib inactive, UBC13 inh 46, PREPL inh inactive, EBNA-1 inh inactive, Casp3 UBC13 ctr inactive and UBC13 conf inactive.
For S=C(c1cn(Cc2ccccc2)c2ccccc12)N1CCOCC1 the results were ZTA DNA inh inactive, Apaf1 inhib inactive, UBC13 inh inactive, PREPL inh inactive and EBNA-1 inh inactive.
Screening COc1cccc(Cn2nnc(C(=O)NCc3ccc4c(c3)OCO4)c2N)c1 returned ZTA DNA inh inactive, Apaf1 inhib inactive, UBC13 inh inactive, PREPL inh inactive and EBNA-1 inh inactive.
Screening CCn1c(=O)cc(C(F)(F)F)[nH]c1=S returned ZTA DNA inh inactive, Apaf1 inhib inactive, UBC13 inh 55, PREPL inh inactive, EBNA-1 inh inactive, Casp3 UBC13 ctr inactive and UBC13 conf inconclusive.
Screening C#CCOCCOCCOCCNc1nc(N2CCN(C(=O)[C@H]([C@@H](C)CC)n3cc(CCCCN)nn3)CC2)nc(N2CCN(C(=O)[C@H](CCCCN)n3cc(CCCC)nn3)CC2)n1 returned ZTA DNA inh inactive, Apaf1 inhib inactive, UBC13 inh inactive, PREPL inh inactive and EBNA-1 inh inactive.
For O=C(NNC(=O)c1ccccn1)c1ccc(OC(F)F)cc1 the results were Apaf1 inhib inactive, UBC13 inh 96.0, PREPL inh inactive, Casp3 UBC13 ctr 59.1 and UBC13 conf 67.7.
COC(=O)c1c(-c2ccc(SC)cc2)sc2ccc(OC)cc12 was read as Apaf1 inhib inactive, UBC13 inh 50, PREPL inh inactive, Casp3 UBC13 ctr inactive and UBC13 conf inconclusive.
For Cn1nc(C(=O)NNc2c(F)c(F)cc(F)c2F)c2ccccc2c1=O the results were ZTA DNA inh inactive, Apaf1 inhib inactive, UBC13 inh inactive, PREPL inh inactive and EBNA-1 inh inactive.
For O=C1CS/C(=N/N=C/c2ccncc2)N1 the results were ZTA DNA inh inactive, Apaf1 inhib inactive, UBC13 inh inactive, PREPL inh inactive and EBNA-1 inh inactive.
CC(C)(C)c1cc(C(=O)N/N=C/c2ccncc2)n[nH]1 was read as ZTA DNA inh inactive, Apaf1 inhib inactive, UBC13 inh inactive, PREPL inh inactive and EBNA-1 inh inactive.
Screening COc1ccc(-c2cc3ccccc3oc2=O)cc1NC(=S)NC(=O)c1ccc2c(c1)OCCO2 returned ZTA DNA inh inactive, Apaf1 inhib inactive, UBC13 inh 49, PREPL inh inactive, EBNA-1 inh inactive, Casp3 UBC13 ctr inactive and UBC13 conf 46.
`O=C(Nc1cccc(C2=NCCN2)c1)Nc1cccc(C2=NCCN2)c1` gave ZTA DNA inh inactive, Apaf1 inhib inactive, UBC13 inh 97, PREPL inh inactive, EBNA-1 inh inactive, Casp3 UBC13 ctr inactive and UBC13 conf 104.
For COC(=O)c1c(-c2ccc(S(C)(=O)=O)cc2)sc2ccc(OC)cc12 the results were Apaf1 inhib inactive, UBC13 inh 54, PREPL inh inactive, Casp3 UBC13 ctr inactive and UBC13 conf inactive.
`Cc1c(C)n(Cc2ccccc2)c2ncnc(N)c12` gave ZTA DNA inh inactive, Apaf1 inhib inactive, UBC13 inh 59, PREPL inh inactive, EBNA-1 inh inactive, Casp3 UBC13 ctr inactive and UBC13 conf 61.
For CCCCCCc1cc2cc(-c3nnc(-c4ccccc4O)o3)c(=O)oc2cc1O the results were ZTA DNA inh inactive, Apaf1 inhib inactive, UBC13 inh inactive, PREPL inh inactive and EBNA-1 inh inactive.
Screening CCN(CC)CCCNC(=O)c1cc2c(=O)n(CC)c3ccccc3c2s1 returned ZTA DNA inh inactive, Apaf1 inhib inactive, UBC13 inh inactive, PREPL inh inactive and EBNA-1 inh inactive.
For CCN(CC)CCCNC(=O)C1CCN(c2ncnc3c2sc2cccc(F)c23)CC1 the results were ZTA DNA inh inactive, Apaf1 inhib inactive, UBC13 inh inactive, PREPL inh inactive and EBNA-1 inh inactive.
`Cc1csc2c(=O)sc(NC(=O)c3ccc(F)cc3)nc12` gave ZTA DNA inh inactive, Apaf1 inhib inactive, UBC13 inh inactive, PREPL inh inactive and EBNA-1 inh inactive.
CCCCN1C(=N)N([C@@H](C)CN2CCC[C@H]2CN2C(N)=NC[C@H]2C(C)C)C[C@H]1[C@H](C)CC was read as Apaf1 inhib inactive, UBC13 inh inactive and PREPL inh inactive.
`COc1cc(OC)c2c(-c3ccccc3)cc(=O)oc2c1C(CCN1CCCC1)c1ccc2c(c1)OCO2` (stereo not given) gave ZTA DNA inh inactive, Apaf1 inhib 49, UBC13 inh 52, PREPL inh inactive, EBNA-1 inh inactive, Casp3 UBC13 ctr inactive and UBC13 conf inactive.
`COc1ccc(-c2cnc3n2CCCCC3)cc1` gave ZTA DNA inh inactive, Apaf1 inhib inactive, UBC13 inh inactive, PREPL inh inactive and EBNA-1 inh inactive.
O=C1OCCN1C(=O)[C@H]1[C@H](c2ccc(Cl)cc2)C(c2cccc(Cl)c2)=NN1c1ccccc1 was read as ZTA DNA inh inactive, Apaf1 inhib inactive, UBC13 inh 50, PREPL inh inactive, EBNA-1 inh inactive, Casp3 UBC13 ctr inactive and UBC13 conf inconclusive.
`Cc1cc2nc(Cl)c(Cl)nc2cc1C` gave ZTA DNA inh inactive, Apaf1 inhib inactive, UBC13 inh 47, PREPL inh inactive, EBNA-1 inh inactive, Casp3 UBC13 ctr inactive and UBC13 conf inactive.
`Cc1ccc(-c2nc(N3CCN(C)CC3)c3ccccc3n2)cc1` gave ZTA DNA inh inactive, Apaf1 inhib inactive, UBC13 inh inactive, PREPL inh inactive and EBNA-1 inh inactive.
For CCCC(=O)c1c(C)c2ccccc2n1C the results were ZTA DNA inh inactive, Apaf1 inhib inactive, UBC13 inh inactive, PREPL inh inactive and EBNA-1 inh inactive.
`OCCNc1nc(Nc2cc(Cl)ccc2OC2CCCC2)nc(N2CCCC2)n1` gave ZTA DNA inh inactive, Apaf1 inhib inactive, UBC13 inh 52, PREPL inh inactive, EBNA-1 inh inactive, Casp3 UBC13 ctr inactive and UBC13 conf inactive.
CCCCn1c(=O)[nH]c(=O)c2c1nc(-c1ccc(C#N)cc1)n2C1CCCC1 was read as ZTA DNA inh inactive, Apaf1 inhib inactive, UBC13 inh 78, PREPL inh inactive, EBNA-1 inh inactive, Casp3 UBC13 ctr inactive and UBC13 conf 68.
For COc1ccc(Cl)cc1-n1c(=S)sc2c(=O)[nH]c(SCC(=O)NCC3CCCO3)nc21 (stereo not given) the results were ZTA DNA inh inactive, Apaf1 inhib inactive, UBC13 inh inactive, PREPL inh inactive and EBNA-1 inh inactive.
For COc1ccc2c(c1)-c1c(sn(-c3ccccc3)c1=S)C(C)(C)N2 the results were ZTA DNA inh inactive, Apaf1 inhib inactive, UBC13 inh inactive, PREPL inh inactive and EBNA-1 inh inactive.
For Cc1nn(C)c(C)c1NC(=O)COc1ccc(Cl)cc1Br the results were ZTA DNA inh inactive, Apaf1 inhib inactive, UBC13 inh inactive and PREPL inh inactive.
